Results as given in ChEMBL document CHEMBL5046302, “Identification and Evaluation of Brominated Carbazoles as a Novel Antibiotic Adjuvant Scaffold in MRSA” (2022).
Calls of active or inactive are those of the source. No cut-off for these calls is given here.

Tests used:
Type in all cases: functional
[1] = test system: Staphylococcus aureus; experiment: Potentiation of oxacillin induced antibacterial activity against methicillin-resistant Staphylococcus aureus assessed as fold decrease in blaZ gene expression at 50 uM by RT-qPCR analysis
Procedure, shortened: (§1)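 Fold dampening is the relative mRNA level of the gene, normalised to 16S rRNA, in oxacillin-treated cells divided by that in cells cotreated with oxacillin plus carbazole. Carbazole was used at 25 or 50 μM, as given in each line.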

[2] = test system: Staphylococcus aureus; experiment: Potentiation of oxacillin induced antibacterial activity against methicillin-resistant Staphylococcus aureus assessed as fold decrease in mecA gene expression at 50 uM by RT-qPCR analysis; procedure, shortened: as §1
[3] = test system: Staphylococcus aureus; experiment: Potentiation of oxacillin induced antibacterial activity against methicillin-resistant Staphylococcus aureus assessed as fold decrease in mecI gene expression at 50 uM by RT-qPCR analysis; procedure, shortened: as §1
[4] = test system: Staphylococcus aureus; experiment: Potentiation of oxacillin induced antibacterial activity against methicillin-resistant Staphylococcus aureus USA300 harboring stk1 deletion mutant assessed as fold change in oxacillin MIC at 50 uM after 18 hrs by CLSI protocol based broth microdilution assay
[5] = test system: Staphylococcus aureus; experiment: Potentiation of oxacillin induced antibacterial activity against methicillin-resistant Staphylococcus aureus USA300 harboring stk1 deletion mutant co-transfected with a plasmid bearing stk1 assessed as oxacillin MIC at 50 uM after 18 hrs by CLSI protocol based broth microdilution assay
Procedure, shortened: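 Oxacillin MIC by broth microdilution in the USA300 Δstk1 strain complemented with plasmid-borne stk1, with stk1 expression induced. Tested with and without carbazole at 50 μM. Fold change in MIC is taken relative to oxacillin alone.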

[6] = test system: Staphylococcus aureus; experiment: Potentiation of oxacillin induced antibacterial activity against methicillin-resistant Staphylococcus aureus ATCC 43300 assessed as fold change in oxacillin MIC at 25 uM after 18 hrs by CLSI protocol based broth microdilution assay
[7] = test system: Staphylococcus aureus; experiment: Potentiation of methicillin induced antibacterial activity against methicillin-resistant Staphylococcus aureus USA100 assessed as fold change in methicillin MIC at 25 uM after 18 hrs by CLSI protocol based broth microdilution assay
[8] = test system: Staphylococcus aureus; experiment: Potentiation of cefoxitin induced antibacterial activity against methicillin-resistant Staphylococcus aureus USA100 assessed as fold change in cefoxitin MIC at 25 uM after 18 hrs by CLSI protocol based broth microdilution assay
[9] = test system: Staphylococcus aureus; experiment: Potentiation of oxacillin induced antibacterial activity against methicillin-resistant Staphylococcus aureus assessed as fold decrease in blaI gene expression at 25 uM by RT-qPCR analysis; procedure, shortened: as §1
[10] = test system: Staphylococcus aureus; experiment: Potentiation of oxacillin induced antibacterial activity against methicillin-resistant Staphylococcus aureus COL assessed as fold change in oxacillin MIC at 25 uM after 18 hrs by CLSI protocol based broth microdilution assay
[11] = test system: Staphylococcus aureus; experiment: Upregulation of mecA gene expression in methicillin-resistant Staphylococcus aureus ATCC 43300 at 25 uM by RT-PCR method
[12] = test system: Staphylococcus aureus; experiment: Upregulation of mecA gene expression in methicillin-resistant Staphylococcus aureus USA100 at 25 uM by RT-PCR method

Compound	fold change (FC) [1]	fold change (FC) [2]	fold change (FC) [3]	fold change (FC) [4]	MIC [5] [µg/mL]	fold change (FC) [6]	fold change (FC) [7]	fold change (FC) [8]	fold change (FC) [9]	fold change (FC) [10]	Activity [11]	Activity [12]
Brc1cccc2c1[nH]c1ccccc12	3.86	1.39	0.67	1	1							
Brc1cccc2[nH]c3ccccc3c12						4	16	4	4.65	1	inactive	inactive
